From ChEMBL document CHEMBL1649306, “Arylimidamide DB766, a potential chemotherapeutic candidate for Chagas' disease treatment” (Antimicrob Agents Chemother, 2010)
The source made the active and inactive calls. The rule behind the calls is not given here.

How the values were obtained:
Mus musculus [1] = assay: Toxicity in […](H-2k) mouse assessed as effect on creatine kinase level at 100 mg/kg/day, ip; type: organism-based; design: route intraperitoneal; details: in vivo
Mus musculus [2] = assay: Toxicity in […](H-2k) mouse assessed as effect on GPT level at 100 mg/kg/day, […]; type: organism-based; details: in vivo
Trypanosoma cruzi [3] = assay: Antitrypanosomal activity against Trypanosoma cruzi Y infected in Swiss-Webster mouse assessed as decrease in parasite-induced weight loss at 100 mg/kg/day, ip administered 5 days post-infection for 10 consecutive days measured on day 120; type: functional, organism-based
How it was run: (§1)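 Body weight of infected, treated mice followed from 0 to 120 dpi.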

Trypanosoma cruzi [4] = assay: Antitrypanosomal activity against Trypanosoma cruzi Y bloodstream forms infected in Swiss-Webster mouse assessed as decrease in cardiac parasite load at 100 mg/kg/day, ip administered 5 days postinfection for 10 alternate days measured after 14 days postinfection; type: functional, Heart; design: scale not given: the % may be the effect or the level left; details: route intraperitoneal
Trypanosoma cruzi [5] = assay: Antitrypanosomal activity against bloodstream forms of Trypanosoma cruzi Y after 24 hrs by light microscopy in presence of 96% mouse blood; type: functional, organism-based
How it was run: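 Bloodstream trypomastigotes held at 4°C in freshly isolated mouse blood (96%) with serial dilutions up to 32 μM. Live motile parasites counted by light microscopy in a Neubauer chamber, giving an IC50 for each exposure time.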

Trypanosoma cruzi [6] = assay: Antitrypanosomal activity against bloodstream forms of Trypanosoma cruzi Y after 24 hrs by light microscopy in presence of 50% mouse blood; type: functional, organism-based
How it was run: (§2)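 Bloodstream trypomastigotes kept at 4°C for 24 h in freshly isolated 50% mouse blood with serial dilutions (up to 32 μM). Motile live parasites counted in a Neubauer chamber by light microscopy; IC50 calculated as concentration reducing parasite number by 50%.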

Trypanosoma cruzi [7] = assay: Antitrypanosomal activity against bloodstream forms of Trypanosoma cruzi YuYu after 24 hrs by light microscopy in presence of 50% mouse blood; type: functional, organism-based; how it was run: as §2
Trypanosoma cruzi [8] = assay: Antitrypanosomal activity against Trypanosoma cruzi 762 epimastigotes after 24 hrs by light microscopy; type: functional, organism-based; details: Trypanosoma cruzi, 762, 24 h
How it was run: (§3)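 Epimastigotes from 5-day exponential cultures, 5 × 10^6 parasites/ml in LIT medium, incubated at 28°C up to 96 h with DB766 0 to 32 μM or Bz 0 to 250 μM. Counted daily in a Neubauer chamber. IC50 averaged from at least three determinations in duplicate.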

Trypanosoma cruzi [9] = assay: Antitrypanosomal activity against Trypanosoma cruzi 875 epimastigotes after 24 hrs by light microscopy; type: functional, organism-based; details: Trypanosoma cruzi, 875, 24 h; how it was run: as §3
Trypanosoma cruzi [10] = assay: Antitrypanosomal activity against Trypanosoma cruzi 956 epimastigotes after 24 hrs by light microscopy; type: functional, organism-based; details: Trypanosoma cruzi, 956, 24 h; how it was run: as §3
[11] = Cytotoxicity against Swiss-Webster mouse cardiomyocytes after 72 hrs by MTT assay; type: cell-based, Cardiomyocyte; details: read-out: LC50
How it was run: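 Primary embryonic cardiomyocytes from Swiss mice, uninfected, incubated 24 h or 72 h at 37°C, 5% CO2, with 0 to 96 μM in DMEM. MTT read at 490 nm; LC50 taken as concentration reducing viability by 50%; at least three experiments in duplicate.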

Trypanosoma cruzi [12] = assay: Antitrypanosomal activity against bloodstream forms of Trypanosoma cruzi Y infected in Swiss mouse cardiomyocytes assessed as parasite crista dilation at 10 ug/ml after 2 hrs by transmission electron microscopy; type: functional, organism-based
How it was run: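 Y-strain bloodstream trypomastigotes treated 2 to 24 h at 37°C. Fixed 60 min at 4°C in 2.5% glutaraldehyde in 0.1 M cacodylate, pH 7.2. Postfixed 1 h at 4°C in 1% OsO4 with 0.8% potassium ferricyanide. Acetone-dehydrated, Epon-embedded, sections stained with uranyl acetate and lead citrate, ultrastructure examined by TEM.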

Mus musculus [13] = assay: Toxicity in […](H-2k) mouse assessed as mortality at cumulative dose of 200 mg/kg, ip measured after 48 hrs; type: organism-based; design: dose 200 mg/kg, route intraperitoneal; details: in vivo
How it was run: (§4)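 Uninfected 8–10-week-old female and male Swiss Webster and C3H/He (H-2k) mice injected i.p. on day 1 every 2 h with escalating doses: 5, 15, 30, 50 and 100 mg/kg (cumulative 20, 50, 100, 200 mg/kg). Toxic and subtoxic signs inspected on days 2–3 per OECD guidelines; tolerated dose set at 48 h.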

Mus musculus [14] = assay: Toxicity in male Swiss-Webster mouse assessed as mortality at cumulative dose of 200 mg/kg, ip measured after 48 hrs; type: organism-based; design: dose 200 mg/kg, route intraperitoneal; details: in vivo; how it was run: as §4
Trypanosoma cruzi [15] = assay: Antitrypanosomal activity against Trypanosoma cruzi Y bloodstream forms infected in Swiss-Webster mouse assessed as decrease in parasite load at 50 mg/kg/day, ip administered 8 days postinfection measured on day 2; type: functional; design: scale not given: the % may be the effect or the level left; details: route intraperitoneal
How it was run: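 Two-day regimen in male Swiss mice infected i.p. with 10^4 Y-strain bloodstream forms: i.p. doses (0.2 ml) at 5 and 8 dpi. Circulating parasites quantified at the 8 dpi peak by Pizzi-Brener method; reduction versus infected untreated mice; n ≥ 6 per group.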

Trypanosoma cruzi [16] = assay: Antitrypanosomal activity against Trypanosoma cruzi Y bloodstream forms infected in Swiss-Webster mouse assessed as survival of mouse at 50 mg/kg/day, ip administered 8 days postinfection measured on day 120; type: functional, organism-based
How it was run: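 Male Swiss mice infected i.p. with 10^4 Y strain bloodstream forms. Given 0.2 ml i.p. at 5 and 8 dpi, or daily for 10 days from 5 dpi; reference drug given by gavage. Parasitemia measured by the Pizzi-Brener method, cumulative mortality checked daily to 120 dpi, n ≥ 6 per group.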

Trypanosoma cruzi [17] = assay: Antitrypanosomal activity against Trypanosoma cruzi Y bloodstream forms infected in Swiss-Webster mouse assessed as decrease in parasite load at 50 mg/kg/day, ip administered 5 days postinfection for 10 consecutive days measured after 8 days; type: functional; design: scale not given: the % may be the effect or the level left; details: route intraperitoneal
How it was run: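 Eight-week-old male Swiss mice infected i.p. with 10^4 Y-strain bloodstream trypomastigotes; parasitemia-positive mice only (n ≥ 6). Dosing i.p. (0.2 ml) daily for 10 consecutive days from parasitemia onset (5 dpi). Parasitemia at the 8 dpi peak counted by Pizzi-Brener method; reduction relative to infected untreated group.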

Trypanosoma cruzi [18] = assay: Antitrypanosomal activity against Trypanosoma cruzi Y bloodstream forms infected in Swiss-Webster mouse assessed as reduction in parasite-induced weight loss in mouse at 100 mg/kg/day, po administered 5 days postinfection for 10 consecutive days measured on day 120; type: functional, organism-based; how it was run: as §1
Trypanosoma cruzi [19] = assay: Antitrypanosomal activity against Trypanosoma cruzi Columbian bloodstream forms infected in C3H mouse assessed as decrease in parasite load at 25 mg/kg/day, ip administered 5 days postinfection for 10 consecutive days measured after 120 days; type: functional, organism-based
Trypanosoma cruzi [20] = assay: Antitrypanosomal activity against Trypanosoma cruzi Columbian bloodstream forms infected in C3H mouse assessed as decrease in parasite load at 50 mg/kg/day, ip p administered 5 days postinfection for 10 consecutive days measured after 120 days; type: functional, organism-based
Trypanosoma cruzi [21] = assay: Antitrypanosomal activity against Trypanosoma cruzi Columbian bloodstream forms infected in C3H mouse assessed as decrease in parasite load in 50 mg/kg/day, po administered 5 days postinfection for 10 consecutive days measured after 120 days; type: functional, organism-based
Trypanosoma cruzi [22] = assay: Antitrypanosomal activity against Trypanosoma cruzi Columbian bloodstream forms infected in C3H mouse assessed as survival of mouse at 100 mg/kg/day, po administered 5 days postinfection for 10 consecutive days measured after 31 days; type: functional
How it was run: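 Male C3H/He (H-2k) mice infected i.p. with 5 × 10^3 Colombian-strain bloodstream trypomastigotes; only parasitemia-positive mice grouped (n ≥ 6). DB766 100 mg/kg/day given i.p. (0.1 ml) or by gavage (0.1 ml), daily for 10 treatments. Parasitemia by Pizzi-Brener method; mortality checked daily, expressed as cumulative percentage.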

Q: Which Activity (Mus musculus [1]) does the source give for `CC(C)Oc1cc(NC(=N)c2ccccn2)ccc1-c1ccc(-c2ccc(NC(=N)c3ccccn3)cc2OC(C)C)o1` here?
A: Non-toxic

Q: And the Activity (Mus musculus [2])?
A: Non-toxic

Q: And the Activity (Trypanosoma cruzi [3])?
A: inactive

Q: And the Activity (Trypanosoma cruzi [4])?
A: 94%

Q: And the IC50 (Trypanosoma cruzi [5])?
A: 60 nM

Q: And the IC50 (Trypanosoma cruzi [6])?
A: 710 nM

Q: What about the IC50 (Trypanosoma cruzi [7]) of the same compound?
A: 820 nM

Q: And the IC50 (Trypanosoma cruzi [8])?
A: 60 nM

Q: What about the IC90 (Trypanosoma cruzi [8]) of the same compound?
A: 180 nM

Q: And the IC50 (Trypanosoma cruzi [9])?
A: 60 nM

Q: What about the IC90 (Trypanosoma cruzi [9]) of the same compound?
A: 240 nM

Q: What about the IC50 (Trypanosoma cruzi [10]) of the same compound?
A: 160 nM

Q: And the IC90 (Trypanosoma cruzi [10])?
A: 320 nM

Q: What about the CC50 at 72 h [11] of the same compound?
A: 16400 nM

Q: And the Activity (Trypanosoma cruzi [12])?
A: Active

Q: What about the Activity (Mus musculus [13]) of the same compound?
A: Non-toxic

Q: What about the Activity (Mus musculus [14]) of the same compound?
A: Non-toxic

Q: And the Activity (Trypanosoma cruzi [15])?
A: 88%

Q: And the Activity (Trypanosoma cruzi [16])?
A: Active

Q: And the Activity (Trypanosoma cruzi [17])?
A: 98%

Q: What about the Activity (Trypanosoma cruzi [18]) of the same compound?
A: Active

Q: And the Activity (Trypanosoma cruzi [19])?
A: Active

Q: And the Activity (Trypanosoma cruzi [20])?
A: Active

Q: What about the Activity (Trypanosoma cruzi [21]) of the same compound?
A: inactive

Q: And the Activity (Trypanosoma cruzi [22])?
A: 100%
